Experimental data: ChEMBL document CHEMBL2040770, “Finger loop inhibitors of the HCV NS5b polymerase. Part II. Optimization of tetracyclic indole-based macrocycle leading to the discovery of TMC647055” (Bioorg Med Chem Lett, 2012); call rule not given here

Tests used:
[1] = Metabolic stability in rat liver microsomes assessed as compound metabolized at 5 uM after 15 mins; format: ADME, Microsome; details: read-out: Drug metabolism
Summary of the method: (§1)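 Rat or human liver microsomes incubated with compound at 5 µM for 15 min. Stability is given as % of compound metabolized.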

[2] = Cmax in Sprague-Dawley rat at 10 mg/kg, po; format: ADME, organism-based; design: dose 10 mg/kg, route oral; details: in vivo
Summary of the method: (§2)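 Male Sprague–Dawley rats (n = 3) given a single iv dose of 2 mg/kg in PEG400/saline 70:30 and a single oral dose of 10 mg/kg in PEG400/2% vitamin E-TPGS. Plasma kinetics were followed to give plasma clearance, Cmax and oral bioavailability.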

[3] = Drug uptake in Sprague-Dawley rat liver at 10 mg/kg, po measured after 7 hrs; format: ADME, organism-based; design: dose 10 mg/kg, route oral; details: read-out: Drug uptake
Summary of the method: (§3)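 Male Sprague–Dawley rats (n = 3) received a single oral dose of 10 mg/kg in PEG400/2% vitamin E-TPGS. Liver concentration was measured 7 h post-dosing, and the liver/plasma concentration ratio was taken at that same 7 h time point.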

[4] = Oral bioavailability in Sprague-Dawley rat at 10 mg/kg; format: ADME, organism-based; details: in vivo; summary of the method: as §2
[5] = Ratio of drug uptake in Sprague-Dawley rat liver to plasma at 10 mg/kg, po measured after 7 hrs; format: ADME, organism-based; design: dose 10 mg/kg, route oral; summary of the method: as §3
[6] = Clearance in Sprague-Dawley rat at 2 mg/kg, iv and 10 mg/kg, po; format: ADME, organism-based; details: in vivo; summary of the method: as §2
[7] = Metabolic stability in human liver microsomes assessed as compound metabolized at 5 uM after 15 mins; format: ADME, Microsome; details: read-out: Drug metabolism; summary of the method: as §1
Hepatitis C virus = assay: Antiviral activity against Hepatitic C virus genotype 1b clone ET infected in human Huh7 replicon cells after 72 hrs by luciferase reporter gene assay; format: functional, organism-based, Hepacivirus hominis; details: Huh-7, 72 h
[8] = Selectivity index, ratio of CC50 for human Huh7 cells to EC50 for Hepatitic C virus genotype 1b clone ET; format: toxicity, cell-based, Huh-7; details: read-out: Ratio CC50/EC50
Summary of the method: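 Selectivity index computed in Huh-7 cells as CC50/EC50.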

Rattus norvegicus = species on record: Rattus norvegicus; assay: Drug metabolism in Sprague-Dawley rat assessed as reactive acyl glucuronides formation; format: ADME, organism-based; details: in vivo
[9] = Inhibition of cytochrome P450; format: ADME
[10] = Plasma clearance in dog at 10 mg/kg, po; format: ADME, organism-based, Canis lupus familiaris; design: dose 10 mg/kg, route oral
Canis familiaris = assay: Volume of distribution at steady state in dog at 10 mg/kg, po; format: ADME, organism-based, Canis lupus familiaris; design: dose 10 mg/kg, route oral; details: in vivo
[11] = Cmax in dog at 10 mg/kg, po; format: ADME, organism-based, Canis lupus familiaris; design: dose 10 mg/kg, route oral; details: in vivo
Summary of the method: (§4)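 Dogs given a single oral dose of 10 mg/kg. Peak plasma concentration and plasma AUC extrapolated to infinity were determined, reported in µM and µM h.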

[12] = AUC (0 to infinity) in dog at 10 mg/kg, po; format: ADME, organism-based, Canis lupus familiaris; design: time infinity, dose 10 mg/kg, route oral; details: plasma; summary of the method: as §4
[13] = Oral bioavailability in dog at 10 mg/kg; format: ADME, organism-based, Canis lupus familiaris; details: in vivo

concentration at 7 h [3] [ng/mL]	bioavailability [4] [%]	Kp at 7 h [5]	clearance [6] [mL/min/kg]	Compound	metabolised at 0.25 h, 5 µM [1] [%]	metabolised at 0.25 h, 5 µM [7] [%]	EC50 (Hepatitis C virus) [nM]	selectivity ratio [8]	other results
5000	76	23	40	COc1ccc2c(c1)C=C1Cn3c-2c(C2CCCCC2)c2ccc(cc23)C(=O)NS(=O)(=O)N(C)CCCCN(C)C1=O	26	56	82	> 330	Cmax [2]: 800 ng/mL
–	–	–	–	CN1CCCCN(C)S(=O)(=O)NC(=O)c2ccc3c(C4CCCCC4)c4n(c3c2)CC(=Cc2ccc(Cl)cc2-4)C1=O	30	29	14500	> 2	–
–	–	–	–	COc1ccc2c(c1)C=C1Cn3c-2c(C2CCCCC2)c2ccc(cc23)C(=O)NS(=O)(=O)N2CCN(CCNC1=O)CC2	16	10	860	> 40	–
–	–	–	–	COc1ccc2c(c1)C=C1Cn3c-2c(C2CCCCC2)c2ccc(cc23)C(=O)NS(=O)(=O)N(C)CCN(C)CCNC1=O	–	–	550	> 58	–
–	–	–	–	COc1ccc2c(c1)C=C1Cn3c-2c(C2CCCCC2)c2ccc(cc23)C(=O)NS(=O)(=O)NCCN(C)CCNC1=O	23	7	470	> 68	–
–	–	–	–	COc1ccc2c(c1)C=C1Cn3c-2c(C2CCCCC2)c2ccc(cc23)C(=O)NS(=O)(=O)N(C)CCCCNC1=O	13	20	912	> 40	–
–	–	–	–	COc1ccc2c(c1)C=C1Cn3c-2c(C2CCCCC2)c2ccc(cc23)C(=O)NS(=O)(=O)NCCCCN(C)C1=O	25	27	550	> 58	–
–	–	–	–	COc1ccc2c(c1)C1C[C@@]13Cn1c-2c(C2CCCCC2)c2ccc(cc21)C(=O)NS(=O)(=O)N(C)CCOCCN(C)C3=O (stereo not given in full)	–	–	800	–	–
3200	51	38	86.7	COc1ccc2c(c1)C1C[C@]13Cn1c-2c(C2CCCCC2)c2ccc(cc21)C(=O)NS(=O)(=O)N(C)CCOCCN(C)C3=O (stereo not given in full)	72	95	40	–	–
–	–	–	–	CCN(CC)C1CCN(C(=O)Cn2c(-c3ccc(Cl)cc3)c(C3CCCCC3)c3ccc(C(=O)O)cc32)CC1	–	–	127	–	–
–	–	–	–	COc1ccc2c(c1)C=C1Cn3c-2c(C2CCCCC2)c2ccc(cc23)C(=O)NS(=O)(=O)N(C(C)C)CCCCN(C)C1=O	12	80	330	> 100	–
898	15	22	53.3	COc1ccc2c(c1)C[C@@H]1Cn3c-2c(C2CCCCC2)c2ccc(cc23)C(=O)NS(=O)(=O)N(C)CCOCCN(C)C1=O	42	63	–	–	–
–	–	–	–	CN1CCOCCN(C)S(=O)(=O)NC(=O)c2ccc3c(C4CCCCC4)c4n(c3c2)CC(=Cc2cc(Cl)ccc2-4)C1=O	22	16	280	150	–
–	–	–	–	COc1ccc2c(c1)C=C1Cn3c-2c(C2CCCCC2)c2ccc(cc23)C(=O)NS(=O)(=O)N(C)CCCN(C)C1=O	28	18	680	72	–
–	–	–	–	COc1ccc2c(c1)C=C1Cn3c-2c(C2CCCCC2)c2ccc(cc23)C(=O)NS(=O)(=O)N(C)CCCCCCN(C)C1=O	46	99	160	150	–
7800	> 66	46	53.3	COc1ccc2c(c1)C=C1Cn3c-2c(C2CCCCC2)c2ccc(cc23)C(=O)NS(=O)(=O)N(C)CCOCCN(C)C1=O [TMC-647055]	30	35	82	> 300	Cmax [2]: 440 ng/mL; Drug metabolism (Rattus norvegicus): Not Active; inhibition (INH) [9]: Not Active; CL/F [10]: 9 mL/min/kg; Vdss (Canis familiaris): 0.32 L/kg; Cmax [11]: 10.2 µM; AUC(0-inf) [12]: 25.8 µM·h; bioavailability [13]: 87%
1720	21	64	128	CN1CCOCCN(C)S(=O)(=O)NC(=O)c2ccc3c(C4CCCCC4)c(n(C)c3c2)-c2ccccc2OCC1=O	–	–	190	–	–

Compound	concentration at 7 h [3] [ng/mL]	bioavailability [4] [%]	Kp at 7 h [5]	clearance [6] [mL/min/kg]	metabolised at 0.25 h, 5 µM [1] [%]	metabolised at 0.25 h, 5 µM [7] [%]	EC50 (Hepatitis C virus) [nM]	selectivity ratio [8]	other results
CN1CCOCCN(C)S(=O)(=O)NC(=O)c2ccc3c(C4CCCCC4)c4n(c3c2)CC(=Cc2cc(F)ccc2-4)C1=O	6560	52	62	61.7	37	38	72	> 250	Cmax [2]: 272 ng/mL
COc1ccc2c(c1)C=C1Cn3c-2c(C2CCCCC2)c2ccc(cc23)C(=O)NS(=O)(=O)N(C)CCCCCNC1=O	6320	6	341	70	27	32	130	> 400	Cmax [2]: 30 ng/mL
COc1ccc2c(c1)C=C1Cn3c-2c(C2CCCCC2)c2ccc(cc23)C(=O)NS(=O)(=O)N(C)CCN2CCN(CC2)C1=O	299	3	108	157	17	26	180	> 170	Cmax [2]: 6 ng/mL
